Data on 97 molecules can be found in ChEMBL document CHEMBL4513216, “Probing the Open Global Health Chemical Diversity Library for Multistage-Active Starting Points for Next-Generation Antimalarials” (ACS Infect Dis, 2020).

The data set in a line: Toxicity liver stage against HepG2, at 10uM. Type of data set: cell-based. Also on record: test concentration 10 uM, cell line HepG2-A16-CD81EGFP. To be noted: human, HepG2-A16-CD81EGFP cells; read-out: INHIBITION
Put shortly: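 Uninfected HepG2-A16-CD81EGFP cells, 3 × 10^3 per well, 1536-well, plated on prespotted compound at 10 μM final, parasite-free screening media added to match infected plates; puromycin 10 μM positive, DMSO 0.5% negative; run in parallel with 48 h PbLuc assay at 37 °C, 5% CO2; viability by CellTiter-Glo luminescence, normalized to controls.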
With `COc1ccc(C)c(NC(=O)NCc2cccc(N(C)C)n2)c1`, the cytotoxicity at 10 µM came to 6.13%.
In the case of `Cc1cccc(OCC(O)CNCc2c(C)nn(C)c2N(C)C)c1` (configuration not stated) it was -2.45%; in that of `CC(C)C1=NOC2(CCN(Cc3c[nH]c4ccccc34)CC2)C1`, 3.46%.
For `CNc1nc(CNC(=O)Nc2ccc(OC(C)C)cc2C)cs1`, the cytotoxicity at 10 µM stood at 26.4%.
For `Cc1cc(C(=O)N2CCN(C)CC2)nn1CC(=O)NCc1ccccn1`, the cytotoxicity at 10 µM is -3.58%.
Take `Cn1ccc(CN2CCOCC23CCNCC3)n1`: the cytotoxicity at 10 µM amounted to 6.77%.
In the case of `COc1ccnc(N2CCN(C(=O)CCc3cnn(C)c3)CC2)n1` it was 8.72%.
For the molecule `Cc1ccccc1SC1CCN(C(=O)C2CNC(=O)N2)CC1` (configuration not stated), the cytotoxicity at 10 µM is -2.22%.
In the case of `CC(C)c1nc(CN(C)C2CCN(Cc3nc(C4CC4)no3)C2)no1` (configuration not stated) it was -9.37%; in that of `COCCS(=O)(=O)Cc1nnnn1-c1ccccc1`, -9.4%.
Regarding `CC(C)(C)n1cc(C(=O)N2CCN(Cc3ccncc3)CC2)cn1`, the cytotoxicity at 10 µM was -12.8%.
Turning to `NC(=O)c1noc(Cn2ccc3ccccc3c2=O)n1`, the cytotoxicity at 10 µM was found to be 1.39%.
With `Cc1ccoc1C1=NNC(=CN2CCn3c(nnc3C3CC3)C2)O1`, the cytotoxicity at 10 µM turned out to be 7.65%.
Take `Cc1cnc(C(=O)N2CCC3(CCCN(c4nncs4)C3)C2)cn1` (configuration not stated): the cytotoxicity at 10 µM is -103%.
Consider `CN(C)c1ncc(CNS(=O)(=O)c2cc(F)ccc2Cl)n1C`, for which the cytotoxicity at 10 µM amounted to 6.69%.
The figure for `COCC(=O)NCC1CCCN(Cc2cc3ccccc3[nH]2)C1` (configuration not stated) is 7.32%; for `Cc1nn(C)c(Oc2cccc(F)c2)c1NC(=O)C1CCOCC1` it is -3.91%.
Turning to `O=C(c1nn(-c2ccccc2F)cc1O)N1CCCSCC1`, the cytotoxicity at 10 µM was -0.0414%.
The figure for `CCC1(c2ccc(NS(=O)(=O)c3ccc(Cl)s3)cc2)CCC(=O)NC1=O` (configuration not stated) is 13.5%; for `Cc1c(I)cccc1C(=O)NCC1(CO)CC1` it is -4.11%.
The figure for `CC(C)(C)NC(=O)C1(Cc2ccccc2-c2ccncc2)CCOCC1` is -6.99%; for `CN(C)c1ncnc2c1CCN(c1cccc(F)c1)CC2` it is 18.5%; for `CC(C)N1CC(C(=O)NCc2cccnc2-n2cccn2)CC1=O` (configuration not stated) it is -10.8%.
In the case of `Cc1ccccc1CC(=O)N1C[C@@H]2CC[C@H]1CN(Cc1cccnc1)C2` it was -2.36%.
Consider `Cc1nc(-c2ccc(S(=O)(=O)N3CCSCC3)cc2)co1`, for which the cytotoxicity at 10 µM worked out at 5.18%.
The figure for `CCn1cc2c(n1)CN(Cc1ccoc1)CC2COCC1CC1` (configuration not stated) is -23.3%; for `CCOc1ccc(NC(=O)NC2CCc3[nH]ncc3C2)cn1` (configuration not stated) it is 3.95%; for `O=c1[nH]c2c(-c3ccccn3)nsc2c(=O)n1CC1CC1` it is 36.2%.
Consider `Cc1cccc(NC(=O)C2CCc3ccccc3N2)c1` (configuration not stated), for which the cytotoxicity at 10 µM was -5.92%.
On to `Cc1cccc(C(C)CNS(=O)(=O)CCCC#N)c1` (configuration not stated), for which the cytotoxicity at 10 µM was -2.17%.
`COc1ccc(Cl)cc1C(=O)NCc1cnn(C)c1C`: the cytotoxicity at 10 µM came to 6.81%.
In the case of `CCN(C)S(=O)(=O)c1c(F)cc(NC(C)=O)cc1F` it was -40.7%; in that of `O=C(NCc1ccncc1)C1=NOC2(CCCNC2)C1` (configuration not stated), 5.31%.
In the case of `CN1CCOC(CNCC(=O)NCCc2ccc(F)cc2)C1` (configuration not stated) it was 1.38%.
The figure for `O=C(c1[nH]nc(C2CC2)c1Cl)N1CCCC1` is -3.78%.
Turning to `CC(=O)N1C[C@@H](c2ccsc2)[C@@H]2CN(Cc3ccccc3)CC[C@@H]21`, the cytotoxicity at 10 µM was 6.76%.
Take `NC(=O)CC1CCN(c2cncc(OCc3ccccc3)n2)CC1`: the cytotoxicity at 10 µM was determined as 8.84%.
On to `O=C(NCc1cccnc1)NCC(O)c1cccc(C(F)(F)F)c1` (configuration not stated), for which the cytotoxicity at 10 µM was -2.64%.
As to `CC(=O)N1CCC[C@@H](NCc2ccc(F)cc2)[C@@H]1c1ccc(C)s1`, the cytotoxicity at 10 µM is -22.1%.
In the case of `CN(C)CCOCc1cncc2c1CCN(C1CCOC1)C2` (configuration not stated) it was 9.68%.
As to `Cc1noc([C@@H]2CCCN2C(=O)C2CCN(CC(N)=O)CC2)n1`, the cytotoxicity at 10 µM was found to be 3.96%.
Take `FC(F)Oc1ccccc1CNCc1cc(Br)c2c(c1)OCO2`: the cytotoxicity at 10 µM was 10.7%.
In the case of `Cc1nc2n(n1)CC(NCCc1cccs1)CC2` (configuration not stated) it was -9.77%.
Turning to `O=C([C@@H]1CCCO1)N1CCn2c(Cn3cccn3)cnc2C1`, the cytotoxicity at 10 µM is -70.1%.
For `CCOC(=O)C(C)Nc1cccc(COCc2ccco2)c1` (configuration not stated), the cytotoxicity at 10 µM was 2.1%.
The figure for `Cc1nc(C)c(C(=O)N2CCCC(n3ccnc3C)C2)s1` (configuration not stated) is -5.19%; for `CCN(CCN1CCOCC1)C(=O)c1cccnc1` it is 7.42%; for `Cc1nnc(SCC(=O)NCc2ccc3c(c2)CCC(=O)N3)s1` it is -5.03%.
As to `Cc1nc(CN2C(=O)CC[C@@H]3[C@H]2CCN3C(=O)c2ccccn2)cs1`, the cytotoxicity at 10 µM was -77.7%.
`CC(=O)N1[C@H](CN(C)C)C[C@@H]2CN(C(=O)Cc3cccs3)CC[C@@H]21`: the cytotoxicity at 10 µM was -0.155%.
In the case of `Cc1cc(C[C@@H]2CCC[C@H]2NCc2ccccc2C)on1` it was -5.28%.
In the case of `Cc1nc(C(=O)N2CCC3(CC2)CC(=O)N(CC2CCCO2)C3)cs1` (configuration not stated) it was 2.34%; in that of `Cc1nccn1CCCn1cncc1-c1ccc2c(c1)CCCN2C`, -4.7%.
On to `Cc1c(Br)cccc1CNC1(CCO)CCOCC1`, for which the cytotoxicity at 10 µM was -10.7%.
The figure for `COC(=O)c1cc2n(n1)CCCN(C(=O)Cc1c[nH]c3ccccc13)C2` is 2.61%; for `CN(c1ncnc2sccc12)C1CCCN(c2cccnn2)C1` (configuration not stated) it is 0.0357%.
As to `Cc1nn(C)cc1CN(C)c1nccc(-c2cn(C)nc2C)n1`, the cytotoxicity at 10 µM is 20.2%.
In the case of `Cc1nc(N)nc(C)c1CC(=O)N1CCCCC1c1cccc(F)c1` (configuration not stated) it was -2.06%.
As to `O=C1CCCN1CCN1CCCCC1Cn1cccn1` (configuration not stated), the cytotoxicity at 10 µM turned out to be 12.9%.
In the case of `CCN1CCC(c2nc3ccc(NC(C)C)cn3n2)CC1` it was -22.3%; in that of `O=C1NCC2(CCCN(Cc3ccccc3F)C2)Oc2ccccc21` (configuration not stated), 6.12%; in that of `CC(C)Nc1ncc(-c2csc(NC(=O)C[C@H]3COCCN3)n2)cn1`, -8.69%.
In the case of `O=C(c1ccncc1)N1CCN2C[C@H](Oc3cccc(F)c3)C[C@H]2C1`, the cytotoxicity at 10 µM came out at 8.28%.
In the case of `O=C(NCCCNC(=O)c1ccc(F)cc1F)c1cccc(O)c1` it was 2.9%; in that of `CC(C)NC(=O)[C@@H]1CC[C@@H]2[C@@H](CCN2Cc2ccc3ccccc3n2)O1`, 3.98%.
The figure for `CCn1nnc2c1CCN(C(=O)c1ccc3c(c1)OCO3)C2COC` (configuration not stated) is 6.43%; for `C[C@@H]1CN(CCOc2ccc(F)cc2)CC[C@@]1(O)C1CCOCC1` it is -7.19%; for `CN(C)c1nc(NCCc2cnccn2)ncc1F` it is 5.56%.
For the molecule `O=C(CCc1cc(F)ccc1F)NS(=O)(=O)c1ccc2c(c1)OCCO2`, the cytotoxicity at 10 µM was -18.8%.
Take `CCc1nnc(Nc2cc(C)nc(C3CCN(c4cnccn4)C3)n2)s1` (configuration not stated): the cytotoxicity at 10 µM was 4.24%.
In the case of `O=C(C1CCOC1)N1CCC2(CC1)Cc1ccccc1CNC2=O` (configuration not stated) it was -113%; in that of `Cc1cnc(C(=O)NCc2cccnc2OC(C)C)cn1`, -23.4%.
The figure for `CC(C)C1CC(=O)Nc2c1cnn2Cc1ccco1` (configuration not stated) is 1.27%.
The figure for `CC(O)CN1CCN(Cc2csc(-c3ncccn3)n2)CC1` (configuration not stated) is 5.4%; for `Cc1nnc2n1CCN(Cc1ncc(-c3ccc(F)cc3)o1)C2` it is -10.7%; for `CC(OCC1CC1)C(=O)Nc1ccn(Cc2ccccc2)n1` (configuration not stated) it is 11.9%.
In the case of `CC(O)CN1CCN(C(=O)c2cnn(-c3ccccc3Cl)c2)CC1` (configuration not stated), the cytotoxicity at 10 µM is -8.9%.
In the case of `Cc1csc(C(=O)N2CCC3(CC(N(C)c4ccncn4)C3)C2)c1` (configuration not stated) it was -11.2%; in that of `COCCCNc1c(-c2ccccc2)c(=O)c1=O`, 0.409%; in that of `Cc1cnc(N2C(=O)CSC2c2ccc(F)cc2)s1` (configuration not stated), -2.92%.
On to `CCc1ccc(C(NC(=O)CN(C)S(C)(=O)=O)C(C)(C)C)o1` (configuration not stated), for which the cytotoxicity at 10 µM was -1.76%.
For `Cn1ccc(C(=O)NC2CCC23CCN(C(=O)c2cnccn2)CC3)c1` (configuration not stated), the cytotoxicity at 10 µM is -71.4%.
`Cc1nc(CN2CCC23CCN(C(=O)c2ccncc2)CC3)cs1`: the cytotoxicity at 10 µM is 0.933%.
The figure for `c1cc(CN2CCOC(Cn3cccn3)C2)c2c(c1)OCCO2` (configuration not stated) is -2.66%; for `CC1CCCN(C(=O)CCc2cccnc2)C1` (configuration not stated) it is -3.4%; for `COc1cccc(CN2CCc3nc(C(=O)NCC(C)C)sc3CC2)c1` it is 16.8%.
Consider `O=C(c1ccc(-c2nc[nH]n2)cc1)N1CCOC(C(F)(F)F)C1` (configuration not stated), for which the cytotoxicity at 10 µM is -2.35%.
The figure for `CCCn1ccnc1CN1C[C@@H](NC(C)=O)[C@H](c2ccc(OC)cc2)C1` is 0.344%; for `Cc1cc(N2CCc3c(ncn3C3CC3)C2)nc(N)n1` it is -5.44%; for `O=C(c1ccc(C2CCCO2)s1)N1CCN(c2ccccc2F)CC1` (configuration not stated) it is -15.1%.
`Cc1cc(=O)[nH]c(-n2nc(C)c(CCC(=O)NCc3cccs3)c2C)n1`: the cytotoxicity at 10 µM is 10.3%.
The figure for `CN(C)CC(=O)N1CCc2onc(Cn3cccn3)c2C1` is -3.83%.
As to `CCCC(=O)N1CCC(C(=O)NCCN2CCC(C)CC2)CC1`, the cytotoxicity at 10 µM was -2.6%.
On to `Cc1nnsc1C(=O)NCc1cccnc1N(C)C`, for which the cytotoxicity at 10 µM was -12.2%.
Consider `O=C(CN1CCC(c2ccccc2)C1)NCC(F)(F)F` (configuration not stated), for which the cytotoxicity at 10 µM is -5.28%.
In the case of `COCC1CN(C(=O)c2ccco2)Cc2cn(C)nc21` (configuration not stated) it was 9.08%; in that of `CC1CCN(C(=O)C2CCN(S(C)(=O)=O)CC2)c2ccccc21` (configuration not stated), -9.28%.
